The text below walks through data of ChEMBL document CHEMBL1147962, “Synthesis and antifungal activity of novel s-substituted 6-fluoro-4-alkyl(aryl)thioquinazoline derivatives” (Bioorg Med Chem, 2007).

≈ marks a conversion by molar mass, not a printed value. Calls of active or inactive are those of the source. No cut-off for these calls is given here.

The subject of assay [1] is Fusarium oxysporum. The assay can be described thus: Antifungal activity against Fusarium oxysporum. It counts as functional, organism-based. In a few lines:
(§1)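 Preliminary fungicidal bioassay on plant-pathogenic fungi (G. zeae, F. oxysporum, C. mandshurica), with the commercial fungicide Hymexazol as reference.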

The test system of a further assay is Thanatephorus cucumeris. As to the kind of experiment: Antifungal activity against Thanatephorus cucumeris. The assay is classed as functional, organism-based.
In assay [2] the test system is Fusarium graminearum. As to the kind of experiment: Antifungal activity against Gibberella zeae. It counts as functional, organism-based.
In assay [3] the test system is Cytospora. As to the kind of experiment: Antifungal activity against Cytospora mandshurica at 500 ug/mL. The assay is classed as functional.
In assay [4] the test system is Colletotrichum gloeosporioides. As to the kind of experiment: Antifungal activity against Colletotrichum gloeosporioides. The assay is classed as functional, organism-based.
The test system of the next assay is Sclerotinia sclerotiorum. The assay can be described thus: Antifungal activity against Sclerotinia sclerotiorum. It counts as functional, organism-based.
Assay [5] concerns Fusarium graminearum. As to the kind of experiment: Antifungal activity against Gibberella zeae at 500 ug/mL. It counts as functional.
Assay [6] relates to Cytospora. As to the kind of experiment: Antifungal activity against Cytospora mandshurica. The assay is classed as functional. The gist of the method:
as §1

In assay [7] the test system is Fusarium oxysporum. The assay can be described thus: Antifungal activity against Fusarium oxysporum at 500 ug/mL. The assay is classed as functional.
For the next assay, the system named is Phytophthora infestans. The assay can be described thus: Antifungal activity Phytophthora infestans. It counts as functional, organism-based.
The next assay relates to Botrytis cinerea. As to the kind of experiment: Antifungal activity against Botrytis cinerea. It counts as functional, organism-based.
The test system of the next assay is Rhizoctonia solani. The assay can be described thus: Antifungal activity against Rhizoctonia solani. It counts as functional, organism-based.
The test system of assay [8] is Fusarium oxysporum. The assay can be described thus: Effect on hyphal morphology of Fusarium oxysporum at 100 ug/mL. The assay is classed as functional, organism-based. The gist of the method: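 Hyphae and cell contents of treated F. oxysporum were examined microscopically against untreated control hyphae.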
The subject of assay [9] is Fusarium oxysporum. The assay can be described thus: Decrease in mycelial reducing sugar content in Fusarium oxysporum at 6 hrs. It counts as functional, organism-based. In a few lines:
(§2)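 Reducing sugar content (mg/mL) of F. oxysporum mycelia was followed over time, sampled from 0.5 h to 12 h of treatment, against an untreated control.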

Assay [10] relates to Fusarium oxysporum. As to the kind of experiment: Increase in membrane permeability of Fusarium oxysporum at 100 ug/mL after 5 mins. It counts as functional. The gist of the method:
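F. oxysporum cells were treated and sampled from 5 min onward over a longer time course. Cell-membrane relative permeability rate (%) was measured against an untreated control, with Hymexazol as reference.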

Assay [11] concerns Fusarium oxysporum. As to the kind of experiment: Decrease in mycelial reducing sugar content in Fusarium oxysporum after 0.5 hrs relative to control. The assay is classed as functional. On the set-up: scale not given: the % may be the effect or the level left. In a few lines: as §2
For assay [12], the system named is Fusarium oxysporum. The assay can be described thus: Decrease in mycelial chitosan content in Fusarium oxysporum after 6 hrs relative to control. It counts as functional. The arrangement: scale not given: the % may be the effect or the level left. The gist of the method:
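Chitosan content was measured as D-GlcNAc in F. oxysporum mycelia from treated cultures and read 6 h after inoculation. An untreated culture served as control and Hymexazol as the reference fungicide.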

Assay [13] relates to Fusarium oxysporum. As to the kind of experiment: Increase in mycelial soluble protein content in Fusarium oxysporum relative to control after 0.5 hrs. The assay is classed as functional. The gist of the method:
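Soluble protein content of treated F. oxysporum mycelia was followed from 0.5 h of exposure and expressed relative to an untreated control. Hymexazol was run alongside as reference.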

Assay [14] concerns Fusarium oxysporum. The assay can be described thus: Effect on sporule germination of Fusarium oxysporum at 100 ug/mL. It counts as functional. The gist of the method:
(§3)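 F. oxysporum spores were exposed to a concentration series. Germination was scored as percentage of spores germinated, and inhibition was calculated relative to an untreated control.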

Assay [15] concerns Fusarium oxysporum. The assay can be described thus: Inhibition of sporule germination of Fusarium oxysporum at 60 ug/mL. It counts as functional. The gist of the method: as §3
Assay [16] deals with Fusarium oxysporum. As to the kind of experiment: Decrease in mycelial chitinase activity assessed as D-GlcNAc content in Fusarium oxysporum after 1 hrs. The assay is classed as functional. In a few lines: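 F. oxysporum mycelia were treated over a time course up to 24 h and compared with an untreated control, with Hymexazol as reference fungicide. Chitinase activity was read as the D-GlcNAc content (mg/mL) produced by the enzyme in 1 h.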

For assay [17], the system named is Fusarium oxysporum. The assay can be described thus: Effect on mycelial reducing sugar content in Fusarium oxysporum after 12 hrs. It counts as functional. The gist of the method:
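F. oxysporum mycelia were treated and sampled from 0.5 h to 12 h. Mycelial reducing sugar content (mg/mL) was measured at each time point against an untreated control.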

As a reminder, the EC50 is the concentration at which the effect is half-maximal. Broadly, the inhibition is the drop in the measured response relative to a control, in per cent. Turning to `C=CCSc1ncnc2ccc(F)cc12`, the EC50 in the assay on Fusarium oxysporum [1] was 32.2 µg/mL (≈ 146 µM); with Thanatephorus cucumeris it was 40.6 µg/mL (≈ 184 µM); in the assay on Fusarium graminearum [2] it was 37 µg/mL (≈ 168 µM); in assay [4], 21.4 µg/mL (≈ 97.2 µM); with Sclerotinia sclerotiorum, 35.2 µg/mL (≈ 160 µM); in the assay on Cytospora [6], 23.3 µg/mL (≈ 106 µM). Also, the values for the EC50 in the assay on Phytophthora infestans, in the assay with Botrytis cinerea and in the assay with Rhizoctonia solani were 51.2 µg/mL (≈ 232 µM), 42.4 µg/mL (≈ 192 µM) and 46.3 µg/mL (≈ 210 µM), respectively. In addition, the figures for the inhibition at 500 µg/mL in the assay on Cytospora [3], in the assay on Fusarium graminearum [5] and with Fusarium oxysporum [7] were 96.9%, 100% and 92.3%, respectively.

`CCOC(=O)CSc1ncnc2ccc(F)cc12`: the inhibition at 500 µg/mL in the assay with Cytospora [3] is 30.1%; with Fusarium graminearum [5] it was 13.3%; in the assay with Fusarium oxysporum [7], 20.3%.

Turning to `Fc1ccc2ncnc(SCc3ccccc3)c2c1`, the values for the inhibition at 500 µg/mL in the assay on Cytospora [3], with Fusarium graminearum [5] and in the assay on Fusarium oxysporum [7] were 21.4%, 15% and 18.9%, respectively.

For `COc1ccc(C(=O)CSc2ncnc3ccc(F)cc23)c(OC)c1OC`, the inhibition at 500 µg/mL in the assay with Cytospora [3] is 11.2%; in the assay on Fusarium graminearum [5], 6.2%; in the assay with Fusarium oxysporum [7], 5.3%.

`CCSc1ncnc2ccc(F)cc12`: the result in the assay with Fusarium oxysporum [8] and in the assay on Fusarium oxysporum [9] was Active. The EC50 in the assay with Fusarium oxysporum [1] turned out to be 18.2 µg/mL (≈ 87.4 µM); in the assay on Thanatephorus cucumeris it was 30.8 µg/mL (≈ 148 µM); in the assay on Fusarium graminearum [2], 12.4 µg/mL (≈ 59.5 µM); in [4] it was 64.2 µg/mL (≈ 308 µM); in the assay on Sclerotinia sclerotiorum it was 11.4 µg/mL (≈ 54.7 µM); in the assay with Cytospora [6], 19.2 µg/mL (≈ 92.2 µM). For the same compound, the EC50 with Phytophthora infestans amounted to 26.8 µg/mL (≈ 129 µM); in the assay on Botrytis cinerea, 8.3 µg/mL (≈ 39.9 µM); with Rhizoctonia solani it was 24.9 µg/mL (≈ 120 µM). Further, the Activity turned out to be 12% in the assay with Fusarium oxysporum [10]; 19.8% in the assay with Fusarium oxysporum [11]; 6.1% with Fusarium oxysporum [12]; 33.1% in the assay on Fusarium oxysporum [13]; 6.5% with Fusarium oxysporum [14]; 0.0364 mg/mL in the assay on Fusarium oxysporum [16]. In the assay on Fusarium oxysporum [17], this compound displayed an Activity of 0.67 mg/mL. Besides, the inhibition at 500 µg/mL in the assay with Cytospora [3] was determined as 100%; with Fusarium graminearum [5] it was 100%; in the assay on Fusarium oxysporum [7], 98.5%. Also, at 60 µg/mL the inhibition with Fusarium oxysporum [15] was 32.9%.

For the compound `Fc1ccc2ncnc(SCc3ccc(Cl)cc3)c2c1`, the inhibition at 500 µg/mL with Cytospora [3] is 11.8%; with Fusarium graminearum [5], 7.6%; with Fusarium oxysporum [7], 5.9%.

Consider `Fc1ccc2ncnc(SCc3ccc(Cl)nc3)c2c1`, for which the results for the inhibition at 500 µg/mL with Cytospora [3], in the assay on Fusarium graminearum [5] and with Fusarium oxysporum [7] were 38.5%, 16.3% and 21.9%, respectively.

Consider `Cc1cc(O)no1` [HYMEXAZOL], for which the values for the Activity in the assay on Fusarium oxysporum [10], in the assay with Fusarium oxysporum [16] and in the assay on Fusarium oxysporum [17] were 6%, 0.0411 mg/mL and 0.85 mg/mL, respectively. For the same compound, the values for the inhibition at 500 µg/mL in the assay on Cytospora [3], with Fusarium graminearum [5] and with Fusarium oxysporum [7] were 91.2%, 100% and 91.3%, respectively. The EC50 in the assay on Sclerotinia sclerotiorum stood at 5.1 µg/mL (≈ 51.5 µM); in the assay on Botrytis cinerea, 4.6 µg/mL (≈ 46.4 µM).

As for `CCCSc1ncnc2ccc(F)cc12`, the EC50 was determined as 25.1 µg/mL (≈ 113 µM) in the assay with Fusarium oxysporum [1]; 46.2 µg/mL (≈ 208 µM) in the assay with Thanatephorus cucumeris; 30.1 µg/mL (≈ 135 µM) in the assay on Fusarium graminearum [2]; 40.1 µg/mL (≈ 180 µM) in assay [4]; 17.1 µg/mL (≈ 76.9 µM) in the assay with Sclerotinia sclerotiorum; 25.8 µg/mL (≈ 116 µM) in the assay on Cytospora [6]. For the same compound, the EC50 in the assay on Phytophthora infestans was 26.9 µg/mL (≈ 121 µM); in the assay on Botrytis cinerea it was 13 µg/mL (≈ 58.5 µM); in the assay on Rhizoctonia solani, 29.2 µg/mL (≈ 131 µM). For the same compound, the results for the inhibition at 500 µg/mL in the assay on Cytospora [3], with Fusarium graminearum [5] and in the assay with Fusarium oxysporum [7] were 94.8%, 96.4% and 89.3%, respectively.
